Results as given in ChEMBL document CHEMBL1147003, “Anti-Plasmodium activity of imidazole-dioxolane compounds” (Bioorg Med Chem Lett, 2006).
pIC50: −log10 of the molar value.

Columns and labels:
[1] = system: CHO; test: Selectivity index as IC50 CHO/IC50 Plasmodium falciparum; assay type: functional
[2] = system: CHO; test: Cytotoxicity against CHO cell line; assay type: functional, cell-based, Cricetulus griseus
Procedure, shortened: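 CHO cells in RPMI-1640 with 10% FBS, 25 mM HEPES and gentamicin, grown to 50% confluency before compounds added in DMSO. Viability after 24 h by MTT (1 mg/mL), 30 min further incubation, medium removed, DMSO added, absorbance at 540 nm. Run in quadruplicate. IC50 by non-linear regression.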

[3] = system: Plasmodium falciparum; test: Antimalarial activity against Plasmodium falciparum; assay type: functional, organism-based
Procedure, shortened: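 pLDH read-out of P. falciparum growth. Compounds in DMSO (10 mg/mL) serially diluted twofold in duplicate. Non-synchronous culture added at 5% hematocrit, 2% parasitemia. Incubated 72 h at 37 °C under 95% N2/3% CO2/2% O2. Sample of resuspended wells mixed with pLDH assay mixture, absorbance at 540 nm after 1 h. IC50 from non-linear regression, mean ± SD of four independent assays.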

| pIC50 [3] | pIC50 ([3]; Plasmodium falciparum) | SMILES | Ratio IC50 [1] | pIC50 ([2]; cho) | pIC50 ([2]; Cricetulus griseus, CHO) |
| --- | --- | --- | --- | --- | --- |
| 5.92 | – | Cc1ccc(S(=O)(=O)OC[C@@H]2CO[C@](CCc3ccc(Cl)cc3)(Cn3ccnc3)O2)cc1 | 3.2 | 5.42 | – |
| – | 5.52 | Cl.Nc1ccc(SC[C@H]2CO[C@](CCc3ccc(Cl)cc3)(Cn3ccnc3)O2)cc1 | 84.7 | – | 3.60 |
| – | 5.15 | C[C@@H]1CO[C@@](CCc2ccc(Cl)cc2)(Cn2ccnc2)O1.Cl | 7.3 | – | 4.29 |
| – | 6.10 | Cl.Cl.Nc1ccc(SC[C@@H]2CO[C@](CCc3ccc(Cl)cc3)(Cn3ccnc3)O2)cc1 [AZALANSTAT DIHYDROCHLORIDE] | 16.3 | – | 4.89 |
| – | 5.46 | COc1ccc(SC[C@@H]2CO[C@@](CCc3ccc(Cl)cc3)(Cn3ccnc3)O2)cc1.Cl | 1.1 | – | 5.43 |
| – | 4.15 | Cl.OC(CCc1ccc(Cl)cc1)Cn1ccnc1 (stereo unspecified) | 4.5 | – | 3.50 |
| – | 5.48 | Cl.Clc1ccc(CC[C@@]2(Cn3ccnc3)OC[C@@H](CSc3ccccc3)O2)cc1 | 2.1 | – | 5.15 |
| – | 4.64 | C[C@@H]1CO[C@](CCc2ccc(Cl)cc2)(Cn2ccnc2)O1.Cl | 4.4 | – | 3.99 |
| – | 6.22 | Cl.Cl.Nc1ccccc1SC[C@@H]1CO[C@](CCc2ccc(Cl)cc2)(Cn2ccnc2)O1 | 10 | – | 5.22 |
| 6.17 | – | Cc1ccc(S(=O)(=O)OC[C@@H]2CO[C@](CCc3ccc(Cl)cc3)(Cn3ccnc3)O2)cc1.Cl | 10.4 | 5.15 | – |
| – | 6.52 | Cl.Cl.Nc1cccc(SC[C@@H]2CO[C@](CCc3ccc(Cl)cc3)(Cn3ccnc3)O2)c1 | 60 | – | 4.74 |
| – | 4.70 | Cl.FC[C@@H]1CO[C@@](CCc2ccc(Cl)cc2)(Cn2ccnc2)O1 | 1.2 | – | 4.62 |
| – | 5.89 | Cl.Nc1ccc(SC[C@@H]2CO[C@@](CCc3ccc(Cl)cc3)(Cn3ccnc3)O2)cc1 | 287.7 | – | 3.43 |
| – | 5.70 | Cl.Nc1cccc(SC[C@@H]2CO[C@@](CCc3ccc(Cl)cc3)(Cn3ccnc3)O2)c1 | 5 | – | 5.00 |
| – | 5.54 | Cc1ccc(S(=O)(=O)OC[C@@H]2CO[C@@](CCc3ccc(Cl)cc3)(Cn3ccnc3)O2)cc1 | 2.8 | – | 5.10 |
| – | 5.08 | CCC(COC(C)=O)n1ccnc1 (stereo unspecified) | 222.7 | – | 2.73 |
| – | 6.05 | Cl.Clc1ccc(CC[C@@]2(Cn3ccnc3)OC[C@@H](CSc3ccc(Br)cc3)O2)cc1 | 13.3 | – | 4.92 |
| – | 5.89 | Cl.Cl.Nc1ccc(OC[C@@H]2CO[C@@](CCc3ccc(Cl)cc3)(Cn3ccnc3)O2)cc1 | 10.8 | – | 4.85 |
| – | 5.60 | Cl.Clc1ccc(CC[C@@]2(Cn3ccnc3)OC[C@@H](CSc3ccc(Cl)cc3)O2)cc1 | 1.3 | – | 5.48 |
| – | 5.72 | Cc1ccc(S(=O)(=O)OC[C@H]2CO[C@@](CCc3ccc(Cl)cc3)(Cn3ccnc3)O2)cc1 | 3 | – | 5.24 |
| – | 5.64 | Cl.Cl.Nc1ccccc1SC[C@H]1CO[C@@](CCc2ccc(Cl)cc2)(Cn2ccnc2)O1 | 4.8 | – | 4.96 |

| pIC50 [3] | pIC50 ([3]; Plasmodium falciparum) | SMILES | Ratio IC50 [1] | pIC50 ([2]; cho) | pIC50 ([2]; Cricetulus griseus, CHO) |
| --- | --- | --- | --- | --- | --- |
| – | 4.74 | C[C@H]1CO[C@](CCc2ccc(Cl)cc2)(Cn2ccnc2)O1.Cl | 4.6 | – | 4.09 |
| – | 5.41 | Cl.Cl.Nc1ccccc1SC[C@@H]1CO[C@@](CCc2ccc(Cl)cc2)(Cn2ccnc2)O1 | 4.1 | – | 4.80 |
| – | 5.64 | Cl.Clc1ccc(CCC2(Cn3ccnc3)SCCS2)cc1 | 10.9 | – | 4.60 |
| – | 5.92 | Cl.Cl.Nc1cccc(SC[C@H]2CO[C@@](CCc3ccc(Cl)cc3)(Cn3ccnc3)O2)c1 | 7.5 | – | 5.05 |
| – | 5.60 | Cl.Nc1cccc(SC[C@H]2CO[C@](CCc3ccc(Cl)cc3)(Cn3ccnc3)O2)c1 | 3.7 | – | 5.04 |
| – | 5.92 | Cl.Clc1ccc(CC[C@]2(Cn3ccnc3)OC[C@@H](CSc3ccc4ccccc4c3)O2)cc1 | 7.5 | – | 5.05 |
| – | 6.47 | C[C@@H]1CO[C@@](CCc2ccccc2)(Cn2ccnc2)O1.Cl | 2226.7 | – | 3.18 |
| – | 5.39 | C[C@H]1CO[C@@](CCc2ccc(Cl)cc2)(Cn2ccnc2)O1.Cl | 9.5 | – | 4.41 |
| – | 4.42 | COc1ccc(CCC(O)Cn2ccnc2)cc1.Cl (stereo unspecified) | 3.1 | – | 3.94 |
| – | 5.96 | Cl.Oc1ccc(OC[C@@H]2CO[C@@](CCc3ccc(Cl)cc3)(Cn3ccnc3)O2)cc1 | 0.8 | – | 6.05 |
| – | 4.60 | Cl.O=C(CCc1ccc(Cl)cc1)Cn1ccnc1 | 6.7 | – | 3.77 |
| – | 5.31 | Cl.Cl.Clc1ccc(CC[C@@]2(Cn3ccnc3)OC[C@@H](CSc3ccncc3)O2)cc1 | 5.5 | – | 4.57 |
| – | 6.10 | Cl.Fc1ccc(COC(CCc2ccc(Cl)cc2)Cn2ccnc2)cc1 (stereo unspecified) | 6.6 | – | 5.28 |
| – | 5.05 | Cl.OC[C@@H]1CO[C@@](CCc2ccc(Cl)cc2)(Cn2ccnc2)O1 | 25.2 | – | 3.64 |
| – | 5.68 | CSC[C@@H]1CO[C@@](CCc2ccc(Cl)cc2)(Cn2ccnc2)O1.Cl | 4.7 | – | 5.03 |
| – | 5.48 | Cl.Nc1ccccc1SC[C@H]1CO[C@](CCc2ccc(Cl)cc2)(Cn2ccnc2)O1 | 2 | – | 5.18 |
| – | 6.10 | COc1ccc(OC[C@@H]2CO[C@](CCc3ccc(Cl)cc3)(Cn3ccnc3)O2)cc1.Cl | 18.8 | – | 4.82 |
| – | 7.22 | Oc1ccc(SC[C@@H]2CO[C@@](CCc3ccc(Cl)cc3)(Cn3ccnc3)O2)cc1 | 181.6 | – | 4.96 |
| – | 5.57 | Cl.Cl.Nc1ccc(SC[C@H]2CO[C@@](CCc3ccc(Cl)cc3)(Cn3ccnc3)O2)cc1 | 2.2 | – | 5.22 |
| – | 5.55 | Cc1ccc(S(=O)(=O)OC[C@H]2CO[C@](CCc3ccc(Cl)cc3)(Cn3ccnc3)O2)cc1 | 4.6 | – | 4.89 |

| SMILES | pIC50 [3] | pIC50 ([3]; Plasmodium falciparum) | Ratio IC50 [1] | pIC50 ([2]; cho) | pIC50 ([2]; Cricetulus griseus, CHO) |
| --- | --- | --- | --- | --- | --- |
| Cl.Clc1ccc(CCC2(Cn3ccnc3)OCCO2)cc1 | – | 5.05 | 9.3 | – | 4.08 |
